In paper PMC10825549 (JID Innovations, 2023):

Columns and labels:
[1] = molecular target: Aurora A (Homo sapiens, UniProt O14965); assay: IC50 for kinases of potential cross-over; assay type: biochemical
[2] = molecular target: KDR (VEGFR2) (Homo sapiens, UniProt P35968); assay: IC50 for kinases of potential cross-over; assay type: biochemical
[3] = molecular target: HPK1 (MAP4K1) (Homo sapiens, UniProt Q92918); assay: IC50 for kinases of potential cross-over; assay type: biochemical
[4] = molecular target: MKNK1/MNK1 (Homo sapiens, UniProt Q9BUB5); assay: IC50 for kinases of potential cross-over; assay type: biochemical
[5] = system: Jak1/3; assay: Inhibition of IL-2-induced STAT phosphorylation in PBMCs; assay type: cell-based, human
Method in brief: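 Ficoll-isolated human PBMCs, cryopreserved, thawed into RPMI/10% heat-inactivated FBS assay medium, 200,000 cells/well. Serially diluted test compound (final 20 μM to 2 × 10−6 μM) or 0.1% DMSO vehicle preincubated 1 h at 37 °C. Cytokine then added for 5–10 min, followed by 30 min shaking at 4 °C and lysis. Phospho-STAT5/STAT4 by MSD immunoassay, phospho-STAT1 by ELISA. IC50 reported as mean ± SD.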

[6] = Metabolic stability in liver microsomes; assay type: in vitro ADME; conditions: human
Method in brief: (§1)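 Test compound from 1 mM DMSO solution preincubated 5 min with dog, human, monkey, rat or minipig liver microsomes. NADPH (10 mM) then added. Reactions stopped at 0, 5, 15 and 30 min with 0.05% formic acid in acetonitrile containing loperamide internal standard. Supernatants analysed by LC-MS/MS; n = 1 per microsome species.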

[7] = Metabolic stability in liver microsomes; assay type: in vitro ADME; conditions: dog
Method in brief: as §1

[8] = 7-day minipig study: plasma pharmacokinetics; assay type: in vivo
[9] = 28-day minipig repeat exposure study: toxicokinetics; assay type: in vivo; conditions: for concentration at 0 h / concentration at 0.5 h / concentration at 1 h / concentration at 2 h / concentration at 4 h / concentration at 8 h / concentration at 12 h / concentration at 24 h: both, plasma, topical; for concentration in the skin: terminal sacrifice (day 28)
Method in brief: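 Topical solution applied to minipigs once daily for 28 days at 0, 40, 80 or 160 mg/day, left on skin 20–22 h, then wiped with moist towel. Jugular blood collected days 1 and 28, pre-dose and ~0.5, 1, 2, 4, 8, 12, 22 h after application, after IM acepromazine 0.2–0.4 mg/kg. Pigs nonfasted; K2 EDTA plasma; validated LC-MS/MS.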

[10] = Phase 2a study ATI-1777-AD-201: plasma pharmacokinetics; assay type: in vivo, human
Method in brief: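 Participants with moderate/severe AD applied 2% topical solution twice daily for 4 weeks. Plasma test compound measured by sparse sampling, 8 samples per participant. Concentrations expressed relative to the Jak1/3 IC50.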

[11] = male, plasma, topical, 160 mg/day

Aurora A, sequence (O14965 whole entry): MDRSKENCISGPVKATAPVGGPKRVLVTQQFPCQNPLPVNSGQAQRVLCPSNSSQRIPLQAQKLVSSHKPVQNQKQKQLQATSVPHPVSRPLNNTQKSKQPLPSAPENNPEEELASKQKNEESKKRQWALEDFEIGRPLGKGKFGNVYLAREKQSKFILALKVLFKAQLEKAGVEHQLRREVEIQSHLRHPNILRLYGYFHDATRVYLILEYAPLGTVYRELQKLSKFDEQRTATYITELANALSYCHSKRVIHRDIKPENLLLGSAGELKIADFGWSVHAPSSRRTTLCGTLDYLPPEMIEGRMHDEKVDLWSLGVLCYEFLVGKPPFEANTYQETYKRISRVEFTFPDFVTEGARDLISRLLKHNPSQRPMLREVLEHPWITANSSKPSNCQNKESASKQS
KDR (VEGFR2), sequence (P35968 20-1356): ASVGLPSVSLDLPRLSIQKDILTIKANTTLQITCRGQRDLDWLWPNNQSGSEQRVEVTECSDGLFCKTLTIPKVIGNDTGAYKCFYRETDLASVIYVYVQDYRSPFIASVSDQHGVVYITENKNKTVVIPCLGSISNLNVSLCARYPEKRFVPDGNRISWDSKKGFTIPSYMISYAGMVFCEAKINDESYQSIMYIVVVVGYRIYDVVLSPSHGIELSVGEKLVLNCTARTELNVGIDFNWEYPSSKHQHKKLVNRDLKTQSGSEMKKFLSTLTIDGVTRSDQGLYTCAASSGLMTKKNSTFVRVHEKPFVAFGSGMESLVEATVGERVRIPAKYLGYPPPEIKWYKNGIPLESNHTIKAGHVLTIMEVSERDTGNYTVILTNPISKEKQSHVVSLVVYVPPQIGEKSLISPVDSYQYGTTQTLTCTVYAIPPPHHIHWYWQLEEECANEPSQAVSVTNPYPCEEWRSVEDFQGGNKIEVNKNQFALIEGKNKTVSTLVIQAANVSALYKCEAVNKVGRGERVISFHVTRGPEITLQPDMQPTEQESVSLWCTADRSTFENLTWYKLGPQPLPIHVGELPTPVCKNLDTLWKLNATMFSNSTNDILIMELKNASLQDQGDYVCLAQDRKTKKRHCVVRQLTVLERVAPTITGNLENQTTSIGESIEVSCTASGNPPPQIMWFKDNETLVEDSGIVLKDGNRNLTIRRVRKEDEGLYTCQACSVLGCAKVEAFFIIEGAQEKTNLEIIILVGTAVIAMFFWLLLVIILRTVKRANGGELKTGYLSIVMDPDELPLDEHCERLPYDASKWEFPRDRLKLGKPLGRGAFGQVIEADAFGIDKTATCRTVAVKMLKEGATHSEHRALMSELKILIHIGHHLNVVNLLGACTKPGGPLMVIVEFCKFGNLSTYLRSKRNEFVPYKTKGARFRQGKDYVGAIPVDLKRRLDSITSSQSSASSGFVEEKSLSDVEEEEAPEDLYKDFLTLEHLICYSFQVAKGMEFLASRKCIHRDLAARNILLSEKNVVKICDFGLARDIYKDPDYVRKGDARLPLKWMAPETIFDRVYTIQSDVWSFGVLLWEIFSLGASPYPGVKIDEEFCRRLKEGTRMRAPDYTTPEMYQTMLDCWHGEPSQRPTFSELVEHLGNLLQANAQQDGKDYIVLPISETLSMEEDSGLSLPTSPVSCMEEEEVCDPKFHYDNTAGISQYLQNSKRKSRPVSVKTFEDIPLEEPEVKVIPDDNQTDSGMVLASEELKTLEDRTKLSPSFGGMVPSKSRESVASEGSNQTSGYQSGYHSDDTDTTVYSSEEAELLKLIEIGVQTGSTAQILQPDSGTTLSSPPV
MKNK1/MNK1, sequence (Q9BUB5 whole entry): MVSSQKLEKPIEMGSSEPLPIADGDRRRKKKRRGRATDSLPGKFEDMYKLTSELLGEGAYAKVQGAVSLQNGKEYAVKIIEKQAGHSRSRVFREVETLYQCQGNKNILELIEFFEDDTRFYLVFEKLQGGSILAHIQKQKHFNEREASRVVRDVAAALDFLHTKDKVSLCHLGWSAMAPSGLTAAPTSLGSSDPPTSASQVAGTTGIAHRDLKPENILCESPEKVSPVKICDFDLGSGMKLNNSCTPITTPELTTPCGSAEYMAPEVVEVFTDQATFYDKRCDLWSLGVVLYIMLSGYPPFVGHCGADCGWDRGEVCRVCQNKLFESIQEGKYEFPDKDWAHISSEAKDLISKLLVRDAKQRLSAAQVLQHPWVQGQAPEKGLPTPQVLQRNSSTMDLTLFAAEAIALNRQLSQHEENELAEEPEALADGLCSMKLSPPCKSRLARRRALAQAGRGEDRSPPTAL
HPK1 (MAP4K1), sequence (Q92918 whole entry): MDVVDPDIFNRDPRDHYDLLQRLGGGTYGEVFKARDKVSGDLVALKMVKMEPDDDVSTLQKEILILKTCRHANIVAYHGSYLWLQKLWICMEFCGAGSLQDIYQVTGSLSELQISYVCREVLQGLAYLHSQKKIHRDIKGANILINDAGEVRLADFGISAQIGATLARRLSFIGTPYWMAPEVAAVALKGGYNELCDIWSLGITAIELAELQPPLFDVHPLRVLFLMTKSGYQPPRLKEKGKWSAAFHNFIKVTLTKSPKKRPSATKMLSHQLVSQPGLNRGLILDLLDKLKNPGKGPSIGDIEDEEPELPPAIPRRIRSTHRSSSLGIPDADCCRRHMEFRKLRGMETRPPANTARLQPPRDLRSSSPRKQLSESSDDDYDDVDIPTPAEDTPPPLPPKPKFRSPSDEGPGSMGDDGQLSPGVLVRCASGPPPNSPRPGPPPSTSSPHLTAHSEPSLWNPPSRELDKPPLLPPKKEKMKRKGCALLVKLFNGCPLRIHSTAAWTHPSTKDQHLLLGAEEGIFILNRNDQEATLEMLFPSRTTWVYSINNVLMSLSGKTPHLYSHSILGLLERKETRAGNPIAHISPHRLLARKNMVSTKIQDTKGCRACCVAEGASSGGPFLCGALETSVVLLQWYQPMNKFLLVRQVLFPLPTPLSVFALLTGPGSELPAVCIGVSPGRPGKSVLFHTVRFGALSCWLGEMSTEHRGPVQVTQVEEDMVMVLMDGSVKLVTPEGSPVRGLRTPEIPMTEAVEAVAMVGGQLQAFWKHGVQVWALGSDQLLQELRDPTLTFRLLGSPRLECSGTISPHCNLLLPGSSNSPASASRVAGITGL

SMILES: CCOC(=O)c1cnc2[nH]ccc2c1N[C@@H]1CCCN(C(=O)CC#N)C1 [ATI-1777, ethyl (R)-4-((1-(2-cyanoacetyl)piperidin-3-yl)amino)-1H-pyrrolo[2,3-b]pyridine-5-carboxylate]
- IC50 [1]: 641 nM
- Fold Selectivity ([1]; Aurora A vs Jak1 (= 1)): 427 fold
- IC50 [2]: 127 nM
- Fold Selectivity ([2]; KDR (VEGFR2) vs Jak1 (= 1)): 85 fold
- IC50 [3]: 285 nM
- Fold Selectivity ([3]; HPK1 (MAP4K1) vs Jak1 (= 1)): 190 fold
- IC50 [4]: 584 nM
- Fold Selectivity ([4]; MKNK1/MNK1 vs Jak1 (= 1)): 389 fold
- IC50 ([5]; Homo sapiens, PBMC, read-out: IC50 Mean ± SD): 19 ± 6 nM
- Fold Jak1/3 ([5]; IL-2, Jak1/3 (reference)): 1.0 fold
- CLint scaled [6]: 200 mL/min/kg
- microsomal CLint [6]: 74 µL/min/mg
- half-life ([6]; T1/2, Study 1, n = 1): 8.71 min
- half-life ([6]; T1/2, Study 2, n = 1): 19 min
- CLint scaled [7]: 198 mL/min/kg
- microsomal CLint [7]: 46 µL/min/mg
- half-life ([7]; T1/2, Study 1, n = 1): 17.4 min
- half-life ([7]; T1/2, Study 2, n = 1): 30 min
- systemic exposure ([8]; 2% solution, 7 consecutive days, LLOQ = 0.5 ng/ml, at most time points): unquantifiable
- concentration at 0 h [8, 11]: 0 ng/mL
- concentration at 1 h [8, 11]: 0 ng/mL
- concentration at 2 h [8, 11]: 0.387 ng/mL
- concentration at 4 h [8, 11]: 0.221 ng/mL
- concentration at 8 h [8, 11]: 0.391 ng/mL
- concentration at 12 h [8, 11]: 0 ng/mL
- concentration at 24 h [8, 11]: 0 ng/mL
- quantifiable plasma concentrations ([9]; 160 mg group, day 28, all pigs): < 6.26 ng/mL
- plasma concentrations when quantifiable ([9]; 40 and 80 mg/day, days 1 and 28, nonquantifiable in most pigs): ≤ 4.94 ng/mL
- concentration at 0 h ([9]; 40 mg/day): 0.34 ng/mL
- concentration at 0.5 h ([9]; 40 mg/day): 0.143 ng/mL
- concentration at 1 h ([9]; 40 mg/day): 0.0685 ng/mL
- concentration at 2 h ([9]; 40 mg/day): 0.108 ng/mL
- concentration at 4 h ([9]; 40 mg/day): 0.121 ng/mL
- concentration at 8 h ([9]; 40 mg/day): 0 ng/mL
- concentration at 12 h ([9]; 40 mg/day): 0 ng/mL
- concentration at 24 h ([9]; 40 mg/day): 0 ng/mL
- concentration at 0 h ([9]; 80 mg/day): 0.118 ng/mL
- concentration at 0.5 h ([9]; 80 mg/day): 0.647 ng/mL
- concentration at 1 h ([9]; 80 mg/day): 0.0995 ng/mL
- concentration at 2 h ([9]; 80 mg/day): 0.197 ng/mL
- concentration at 4 h ([9]; 80 mg/day): 0.193 ng/mL
- concentration at 8 h ([9]; 80 mg/day): 0.173 ng/mL
- concentration at 12 h ([9]; 80 mg/day): 0.823 ng/mL
- concentration at 24 h ([9]; 80 mg/day): 0 ng/mL
- concentration at 0 h ([9]; 160 mg/day): 1.82 ng/mL
- concentration at 0.5 h ([9]; 160 mg/day): 0.479 ng/mL
- concentration at 1 h ([9]; 160 mg/day): 1.14 ng/mL
- concentration at 2 h ([9]; 160 mg/day): 1.12 ng/mL
- concentration at 4 h ([9]; 160 mg/day): 0.755 ng/mL
- concentration at 8 h ([9]; 160 mg/day): 0.684 ng/mL
- concentration at 12 h ([9]; 160 mg/day): 1.02 ng/mL
- concentration at 24 h ([9]; 160 mg/day): 0.0569 ng/mL
- concentration in the skin ([9]; females): ≥ 1960 ng/g
- concentration in the skin ([9]; males): ≥ 4280 ng/g
- all plasma concentrations relative to IC50 for Jak1/3 ([10]; IC50 45 ng/ml): less than half of the IC50
- plasma concentrations relative to inhibitory concentrations for Jak1/2 ([10]; all plasma concentrations): below IC10
- mean plasma concentration as percentage of the IC50 for Jak1/3 ([10]; each timepoint, IC50 45 ng/ml): < 5%
- participants with samples with concentrations >10% of the IC50 for Jak1/3 ([10]; in vivo): Three
